Assay outcomes as filed in PubChem.
In the library only some 2.8% were active in any assay of this set; here they are far more common.
NPY-Y2 antag = NPY-Y2 receptor antagonists, primary screen, cell-based | AID 793, 2007 | NPY-Y2 expressing cells, antagonist mode | 140,000 compounds, 0.99% hits | inhibition, % at 2.7 µM; in the data active = inhibition above about 17%
NPY Y1 blocker = NPY-Y1 receptor antagonists, primary screen, cell-based | Neuropeptide Y receptor type 1 (Homo sapiens), P25929 | HEK293-CNG Y1 cells, membrane potential fluorescence; NPY at EC95, then isoproterenol | inhibition, % at 3.6 µM | 200,000 compounds, 1% hits;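 active = inhibition above the campaign mean inhibition of all tested compounds plus 3 SD, cut at about 20% in these data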
Target sequence (P25929 whole entry, looked up): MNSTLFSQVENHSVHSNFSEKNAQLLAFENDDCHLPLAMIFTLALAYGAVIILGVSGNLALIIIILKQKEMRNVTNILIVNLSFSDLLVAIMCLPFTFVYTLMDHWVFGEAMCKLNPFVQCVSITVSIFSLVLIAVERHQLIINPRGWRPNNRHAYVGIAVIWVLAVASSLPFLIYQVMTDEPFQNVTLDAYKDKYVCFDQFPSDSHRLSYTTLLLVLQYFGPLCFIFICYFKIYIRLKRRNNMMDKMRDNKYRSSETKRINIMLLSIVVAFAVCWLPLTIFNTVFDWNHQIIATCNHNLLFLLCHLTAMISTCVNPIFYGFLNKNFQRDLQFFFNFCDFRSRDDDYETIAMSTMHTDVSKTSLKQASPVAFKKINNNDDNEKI
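Benchmarks – high control isoproterenol alone, low control NPY with isoproterenol · Material – HEK293 Y1/CNG channel cell line · Times – dye 3 h, compound 60 min room temperature, stimulation 45 min · Probe or stimulus – NPY (25 nM), isoproterenol (1 µM), Ro 20-1724 (25 µM) · Evaluation – % inhibition of NPY effect · Signal – fluorescence, membrane potential probe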
PGE2 EP2 inh = human EP2 receptor antagonists, primary screen, TR-FRET cAMP, C6 glioma cells; Prostaglandin E2 receptor EP2 subtype (Homo sapiens), P43116; C6 glioma cells expressing human EP2; cells stimulated with saturating PGE2; inhibition, % at 25 µM; 260,000 compounds, 0.52% hits;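 active = percent inhibition above 40 after rounding to a whole number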;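 also: rat C6 glioma host cells with rolipram phosphodiesterase inhibitor present; the protocol text gives 20 µM as final concentration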
Target sequence (P43116 whole entry, looked up): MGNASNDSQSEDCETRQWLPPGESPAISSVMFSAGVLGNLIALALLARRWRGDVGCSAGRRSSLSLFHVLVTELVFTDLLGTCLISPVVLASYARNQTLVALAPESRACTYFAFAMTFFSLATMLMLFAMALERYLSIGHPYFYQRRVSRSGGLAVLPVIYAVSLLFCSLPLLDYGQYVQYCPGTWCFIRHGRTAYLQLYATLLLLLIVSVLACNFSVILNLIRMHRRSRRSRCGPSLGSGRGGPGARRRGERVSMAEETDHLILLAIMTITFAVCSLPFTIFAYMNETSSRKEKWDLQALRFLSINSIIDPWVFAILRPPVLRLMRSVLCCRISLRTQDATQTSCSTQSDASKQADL
NPY-Y2 PAM-ag = NPY-Y2 potentiators or agonists, primary screen, cell-based; 220,000 compounds, 0.45% hits; activation, % at 3.6 µM; cells expressing NPY-Y2, potentiator/agonist read-out; in the data active = activation above about 27%;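 also: cells stimulated with NPY near EC25 plus isoproterenol at EC100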
NPY-Y1 PAM-ag = NPY-Y1 receptor potentiators or agonists, primary screen, cell-based | Neuropeptide Y receptor type 1 (Homo sapiens), P25929 | NPY-Y1 expressing cells, potentiator/agonist activation | activation, % at 3.6 µM | 220,000 compounds, 0.37% hits; in the data active = activation above about 33%, passing the limit was not always enough;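 also: cells stimulated with NPY at EC10 then isoproterenol at EC100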
EP2 mod = EP2 receptor modulators, cAMP readout, primary screen, cell-based, HTRF cAMP, PGE2 stimulation; EP2-expressing cells, cAMP HTRF FRET, PGE2 co-stimulation; induction, % at 25 µM; 260,000 compounds, 0.83% hits;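 active = compounds whose cAMP rise, as percent of the full-agonist control response, exceeds 60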;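 also: rat C6 glioma line stably carrying human EP2 under a CMV promoter; the protocol text gives 20 µM as final concentration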
NPY1 antag ctr = NPY-Y1 receptor antagonists, selectivity check, counter-screen for NPY-Y2 antagonist project, cell-based | cell-based NPY-Y1 antagonism counterscreen | 710 compounds, 19% hits | inhibition, % at 3.6 µM | AID 1256, 2008 | shares compounds with NPY-Y2 antag; in the data active = inhibition above about 20%;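 also: cells challenged with NPY then isoproterenol with cAMP sensed through a CNG channel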
NPY2 antag conf = NPY-Y2 receptor antagonists, retest of hits, confirmation, HEK293-CNG cells, membrane potential fluorescence, triplicate. shares compounds with NPY-Y2 antag. HEK293 NPY-Y2 CNG channel. 710 compounds, 32% hits. inhibition, % at 2.8 µM;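 active = mean inhibition of triplicate wells above the hit cutoff set in the primary screen, cut at about 17% in these data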
EP2 confirm = cAMP induction in EP2, EP4, beta2-AR and parental cells, confirmation, counter-screen for EP2 modulator project, cell-based, five parallel assays, C6 glioma, HEK293; shares compounds with EP2 mod; cAMP HTRF induction; plus low (about EC15) PGE2 agonist; calls only at 20 µM (by protocol); 1,300 compounds, 47% hits; AID 1080, 2008;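 active = cAMP induction above 50% in the main assay while under 30% in all four parallel counter assays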;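 also: rat C6 glioma cells stably expressing human EP2 receptor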
Of the large screens only hits and unclear results are named; the others gave an inactive call (follow-up assays come after a bar, where shown).

CC1=CC2C(CC1=O)C(C)=CCC2C(C)C (centres undefined)	none (no result: NPY-Y2 antag, NPY Y1 blocker, NPY-Y2 PAM-ag, NPY-Y1 PAM-ag) | EP2 confirm active
CC(C)C(NC(=O)c1ccccc1)C(=O)OCc1cc([N+](=O)[O-])cc2c1OCOC2 (centres undefined)	none
Cc1ccccc1Cn1cnc2c(NS(C)(=O)=O)c(C)c(C)cc21	none
CCCN(CCC)C(C)C(=O)NCC1(c2ccccc2)CCCC1 (centres undefined)	EP2 mod 74 (no result: NPY-Y2 antag) | EP2 confirm active
CCOC(=O)c1ccccc1NC1c2ccccc2C(=O)N1c1ccc(C)cn1 (centres undefined)	none
O=C1C2C3c4ccccc4C(c4ccccc43)[C@@H]2C(=O)N1c1ccccn1 (some centres undefined)	none (no result: NPY-Y2 antag, NPY Y1 blocker)
CCCc1cc(-c2n[nH]c(=S)n2C(C)c2ccccc2)cs1 (centres undefined)	NPY-Y2 antag 19.6, EP2 mod 68.1 | NPY1 antag ctr inactive | NPY2 antag conf inactive | EP2 confirm active
CCC(C)(C)n1nnnc1C(c1cccc(OC)c1OC)N1CCN(C2CCCC2)CC1 (centres undefined)	none (no result: NPY-Y2 antag, NPY Y1 blocker, NPY-Y2 PAM-ag, NPY-Y1 PAM-ag)
CN(C)Cc1ccccc1Sc1cccc2ccccc12	NPY-Y2 antag 22.4, EP2 mod 75.3 | NPY1 antag ctr inactive | NPY2 antag conf 21.0 | EP2 confirm active
CCOC(=O)C1=C(CC)OC(N)=C(C#N)C1c1ccsc1 (centres undefined)	none | EP2 confirm inactive
COc1cc(/C=C/C(=O)OCC(=O)NC2CCS(=O)(=O)C2)ccc1O (centres undefined)	none
Cc1ccc(N/C(C(Cl)=C(Cl)Cl)=C(/Cl)[N+](=O)[O-])c(C)c1	EP2 mod 73 | EP2 confirm active
COc1ccc(NC(=O)CSc2nc3sc4c(c3c(=O)[nH]2)CCCC4)cc1	none (no result: NPY-Y2 antag, NPY Y1 blocker, NPY-Y2 PAM-ag, NPY-Y1 PAM-ag)
N#CCSc1nc2c(c(C3CC=CCC3)c1C#N)CCC2 (centres undefined)	EP2 mod 78 | EP2 confirm active
COC(=O)NC1(C(F)(F)F)C(=O)NC(C)=C1C(=O)OC (centres undefined)	EP2 mod 70.7 | EP2 confirm inactive
CC(C)CC(c1nnnn1C(C)(C)C)N1CCN(C2CCCC2)CC1 (centres undefined)	none
CN(C)CCCN[C@@H]1CCN(Cc2cccc(F)c2)C[C@H]1O	none (no result: NPY-Y2 antag, NPY Y1 blocker, NPY-Y2 PAM-ag, NPY-Y1 PAM-ag)
CCOc1ccccc1NC1c2ccccc2C(=O)N1c1ccc(C)cn1 (centres undefined)	EP2 mod 80.7 | EP2 confirm inactive
COC(=O)c1ccc(C(=O)OC)c(-n2c(=O)c3ccccc3c3ccccc3c2=O)c1	NPY-Y2 antag 19 | NPY1 antag ctr inactive | NPY2 antag conf inactive
Cc1ccc(-c2nc(=S)c3c(n2CC2CCCO2)CC(C)(C)OC3)cc1 (centres undefined)	none
CCC1=NN(C(=O)c2cccc(Br)c2)C(O)(c2cccnc2)C1 (centres undefined)	none (no result: NPY-Y2 antag, NPY Y1 blocker, NPY-Y2 PAM-ag, NPY-Y1 PAM-ag)
COc1ccc2cc(C)c3nn(CC(=O)N(C)C)c(=O)n3c2c1	none (no result: NPY-Y2 antag, NPY Y1 blocker, NPY-Y2 PAM-ag, NPY-Y1 PAM-ag)
CC(C)CCn1c(-c2nonc2N)nc2ccccc21	NPY-Y2 antag 18.5, EP2 mod 69.7 | NPY1 antag ctr inactive | NPY2 antag conf inactive | EP2 confirm inactive
CSc1ncc2c(n1)-c1cc(C)ccc1SC2	EP2 mod 78.2 | EP2 confirm active
CCc1ccccc1NC1c2ccccc2C(=O)N1c1cc(C)ccn1 (centres undefined)	EP2 mod 81.2 | EP2 confirm inactive
CN(C)S(=O)(=O)c1cccc(NC(=O)Cc2ccc(Cl)cc2)c1	none
Cc1ccc2cc(CN(CCO)C(=O)c3ccc(C(C)(C)C)cc3)c(=O)[nH]c2c1C	none (no result: NPY-Y2 antag, NPY Y1 blocker, NPY-Y2 PAM-ag, NPY-Y1 PAM-ag)
CS(=O)(=O)c1nc(Cl)n[nH]1	none (no result: NPY-Y2 antag, NPY Y1 blocker, NPY-Y2 PAM-ag, NPY-Y1 PAM-ag)
COc1ccccc1N(CC(=O)Nc1cccc(C(F)(F)F)c1)S(C)(=O)=O	none (no result: NPY-Y2 antag)
Cc1cccc(-c2nc(=S)c3c(n2Cc2ccco2)CCCC3)c1	NPY-Y2 antag 22, NPY Y1 blocker 25, EP2 mod 66 | EP2 confirm inactive
O=C(CSCc1c(Cl)cccc1Cl)Nc1ccccc1-c1ccccc1	NPY-Y2 antag 37.5, EP2 mod 75.0 | NPY1 antag ctr inactive | NPY2 antag conf 24.1 | EP2 confirm inactive
Cc1cc2ncn(C(=O)c3c(-c4ccccc4)noc3C)c2cc1C	NPY-Y2 antag 19.7 | NPY1 antag ctr inactive | NPY2 antag conf inactive
COc1ccc(-n2c(COc3cccc4ccccc34)nnc2SCC#N)cc1	NPY-Y2 antag 18.4 | NPY1 antag ctr inactive | NPY2 antag conf inactive | EP2 confirm inactive
CCOC(=O)c1sc2ncn(CC(=O)Nc3cccc(C)c3C)c(=O)c2c1C	none (no result: NPY-Y2 antag, NPY Y1 blocker, NPY-Y2 PAM-ag, NPY-Y1 PAM-ag)
Cn1c(=O)c(NC2CCCCC2)c2c3c(cccc31)C(=O)c1ccccc1-2	EP2 mod 65.3 (no result: NPY-Y2 antag) | EP2 confirm active
CCc1nnc2n1N=C(c1ccc(-c3cc(Cl)ccc3Cl)o1)CS2	EP2 mod 68.3 | EP2 confirm active
Cc1ccnc(N2C(=O)c3ccccc3C2Nc2ccccc2Cl)c1 (centres undefined)	none
Cc1cc(C)c2c(c1)/C(=N/Nc1ccc(S(N)(=O)=O)cc1[N+](=O)[O-])CCC2	none (no result: NPY-Y2 antag)
COc1ccccc1OCC(O)Cn1c(=N)n(CCN2CCOCC2)c2ccccc21 (centres undefined)	none (no result: NPY-Y2 antag, NPY Y1 blocker, NPY-Y2 PAM-ag, NPY-Y1 PAM-ag)
COc1cccc(C2=NN(C(=O)c3cccs3)C(O)(C(F)(F)F)C2)c1 (centres undefined)	EP2 mod 86 (no result: NPY-Y2 antag) | EP2 confirm active
CCOC(=O)C1=C(C)OC(N)=C(C#N)C1c1cc(SCC)oc1C (centres undefined)	none (no result: NPY-Y2 antag)
CCOC(=O)C1=C(C)OC(N)=C(C#N)C1c1cc(C)sc1C (centres undefined)	none | EP2 confirm inactive
CN(C)Cc1ccccc1Sc1ccccc1Br	none
O=C(COC(=O)Cc1c(Cl)cccc1Cl)Nc1ccccc1-c1ccccc1	none
Cc1ccccc1/C=C/c1nc2ccccc2c(=O)n1CCc1ccccc1	NPY-Y2 antag 22.6, EP2 mod 70.6 | NPY1 antag ctr inactive | NPY2 antag conf 29.0 | EP2 confirm active
O=C(Cc1ccc(Cl)cc1)Nc1ccccc1Sc1ccccc1	EP2 mod 75 | EP2 confirm active
